How the values were obtained:
[1] = Inhibition of CREB (unknown origin)-mediated gene transcription in HEK293T cells preincubated for 30 mins followed by forskolin addition measured after 5 hrs by luciferase reporter gene assay; format: cell-based; conditions: Homo sapiens, HEK-293T
In short: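 HEK 293T cells transfected with CRE-RLuc (RLuc driven by three tandem CRE copies), treated with graded compound concentrations for 30 min, then stimulated with forskolin (10 μM) for another 5 h. Cells lysed and RLuc activity read, normalized to protein (RLU/μg protein). Stocks in DMSO (one in DMF). IC50 in μM, mean ± SD of at least two independent experiments run in triplicate; top concentration 50 or 100 μM.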

[2] = (§1) Inhibition of CREB-KID/CBP-KIX domain interaction (unknown origin) after 20 hrs by luciferase reporter gene assay; set-up: species or system Homo sapiens
In short: (§2)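 Split Renilla luciferase complementation assay: RLucC-KIX and KID-RLucN fusions mixed with graded compound concentrations at 4 °C for 20 h, then residual RLuc activity measured. Stocks in DMSO (one in DMF). IC50 in μM, mean ± SD of at least two independent experiments run in duplicate; top concentration 50 or 100 μM.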

[3] = Inhibition of Herpesvirus VP16-CREB (unknown origin)-mediated gene transcription in HEK293T cells by luciferase reporter gene assay; format: cell-based; conditions: HEK-293T
In short: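 HEK 293T cells cotransfected with VP16-CREB plus CRE-RLuc, treated with graded compound concentrations without forskolin stimulation, then lysed and RLuc activity read and normalized to protein (RLU/μg protein). IC50 in μM, mean ± SD of at least two independent experiments run in triplicate; top concentration 50 or 100 μM.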

HEK-293T [4] = assay: Selectivity ratio of IC50 for CREB (unknown origin)-mediated gene transcription in HEK293T cells to IC50 for CREB-KID/CBP-KIX domain interaction (unknown origin); format: cell-based; conditions: Homo sapiens
HEK-293T [5] = assay: Selectivity ratio of IC50 for Herpesvirus VP16-CREB (unknown origin)-mediated gene transcription in HEK293T cells to IC50 for CREB (unknown origin)-mediated gene transcription in HEK293T cells; format: cell-based
Homo sapiens = species: Homo sapiens; assay: as §1; in short: as §2

IC50 [1] [µM]	IC50 [2] [µM]	IC50 [3] [µM]	inhibition (Homo sapiens)	SMILES	Ratio IC50 (HEK-293T [4])	Ratio IC50 (HEK-293T [5])
> 50	13.1	–	–	O=[N+]([O-])c1ccc(CNc2ccc(Cl)cc2)c2nonc12	–	–
> 50	> 50	–	–	O=[N+]([O-])c1cc(NCc2cccc3nonc23)ccc1Cl	–	–
50	50	> 50	–	Nc1ccc(Nc2ccc(Cl)cc2)c2nonc12	–	–
9.42	0.41	13.2	–	O=[N+]([O-])c1ccc(Sc2ccccn2)c2nonc12	–	–
13.7	7.14	> 100	–	O=[N+]([O-])c1ccc(Nc2ccc(Cl)cc2)c2nonc12	2	–
> 50	0.17	–	–	O=C(Nc1ccc(Cl)cc1)c1ccc([N+](=O)[O-])c2nonc12	–	–
2.09	0.36	6.14	Dose-dependent effect	O=[N+]([O-])c1ccc(Sc2cccc[n+]2[O-])c2nonc12	–	3

Reference: ChEMBL document CHEMBL2424539, “Identification, synthesis and evaluation of substituted benzofurazans as inhibitors of CREB-mediated gene transcription” (Bioorg Med Chem Lett, 2013)
